# The sample as a whole holds a higher share of hits than the screen did.
# Dynein cargo inh = blocks dynein driven cargo transport along microtubules. 3617.4 mouse cells, GR-EGFP nuclear translocation imaging; test concentration mostly 20 µM; stimulated with dexamethasone, 1 µM; active compounds read low. z-score, hits read low. actives 0.47% (n = 220,000). AID 1381;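 active means plate z-score of nuclear minus cytoplasmic receptor signal below a set negative limit, without overly bright fluorescence or cell loss, cut at about -3.5 in these data, passing the limit was not always enough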;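 further: z-score of nuclear minus cytoplasmic ring GR-EGFP intensity difference per well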
#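 Buffer or medium – tet-free medium with charcoal-stripped serum · Signal – automated 10x imaging of fixed Hoechst-stained cells · Also added – dexamethasone agonist, 1.0 µM final, for 30 min · Incubation – induction 48 h, compound 1 h, agonist 30 min · Read-out – GR-EGFP nuclear translocation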
# T cruzi repl = T. cruzi replication inhibition. T. cruzi beta-gal in NIH3T3, luminescence, 90 h. AID 1885. inhibition, % (concentration not given with the values). actives 1.4% (n = 300,000);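 active means mean inhibition across valid replicates above about 55%, limit read from the data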;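 further: signal also drops with host cell toxicity which is not excluded here; 0% = plate median of DMSO wells and 100% = zero luminescence signal; higher percent means less beta-gal luminescence so fewer parasites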
#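 Assay system: NIH/3T3 host cells with β-galactosidase reporter T. cruzi; input: 5,000 host fibroblasts per well; compound: single 50 nL compound addition per well in DMSO; timing: ≥90 h infection period, 3 h prior cell attachment; measured by: GalScreen β-gal luminescence, detergent lysis, 60 min; evaluation: percent inhibition of parasite-derived β-gal signal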
# UPR XBP1 act = adaptive UPR (XBP1) activation. CHO-XBP1 luciferase reporter, IRE1-XBP1 UPR activation, luminescence; percent of tunicamycin response, DMSO as zero. activation, % at 20 µM. actives 0.33% (n = 330,000). AID 463104;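 active means versus positive control, 20 µM dose yields 30% or more activation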;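 further: 100% = tunicamycin at 10 µg/mL and 0% = DMSO only wells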
#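 Material: CHO cell line with stable XBP1 luciferase reporter; schedule: 16-18 h cell attachment at 37 °C, then 6 h compound exposure; signal: glow luminescence from Steady-Glo reagent; medium: serum-containing F12 medium, 10% FBS; benchmarks: tunicamycin 10 µg/mL and vehicle-only wells; read-out: percent activation relative to tunicamycin reference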
# CHOP inh = blocks CHOP induction under ER stress; CHO-K1 CHOP-promoter luciferase, tunicamycin-induced, 15-18 h; inhibition, % at 10 µM; actives 3.8% (n = 220,000); AID 2732;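 active means compounds that reduced the stress-induced luciferase reporter signal by more than about 70% of percent inhibition, limit read from the data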;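 further: 0% = tunicamycin plus vehicle and 100% = wells without tunicamycin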
# UPR CHOP act = activators of apoptotic arm of unfolded protein response (CHOP). CHO-CHOP luciferase reporter, UPR activation, luminescence; percent of tunicamycin response over DMSO baseline. activation, % at 10 µM. actives 0.34% (n = 330,000). AID 449763;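 active means at 10 µM dose, activation of 40% or more, normalized to positive control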;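 further: 100% = tunicamycin at 10 µg/mL and 0% = DMSO alone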
#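 Assay system: CHO cells with stable CHOP pathway luciferase reporter; Buffer or medium: F12 plus 10% serum; Times: 16-18 h cell attachment, then 6 h compound exposure, 37 °C; Signal: luciferase luminescence; Read-out basis: percent activation relative to tunicamycin control; Control set: tunicamycin high control, DMSO low control.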
# Lmaj promast = Leishmania major promastigote growth inhibition | Leishmania major promastigotes, resazurin fluorescence viability | inhibition, % at 10 µM | actives 9% (n = 200,000); in the data active means inhibition above about 50%;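 further: promastigotes grown with compound for 44 hours at 28 °C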
# * = called active by the depositor; / = not tested or not shown.
SMILES,Dynein cargo inh,T cruzi repl,UPR XBP1 act,CHOP inh,UPR CHOP act,Lmaj promast
CC1(C)C(=O)Nc2ccccc2N1C(=O)COC(=O)c1cc(S(C)(=O)=O)ccc1Cl,/,/,-5,/,0,/
O=C(c1ccc(Cl)cc1)N1C2C=CC(C2)C1(C(F)(F)F)C(F)(F)F (configuration not stated),1.9,8,1,-5,1,64*
COc1ccc(/C=C(\C#N)C(=O)NCC2CCCO2)cc1OC (configuration not stated),1.9,10,1,1,2,10
Cn1c(=O)c([N+](=O)[O-])c(-n2cnc3ccccc32)c2ccccc21,-3.3,-8,8,74*,21,/
Cc1ccccc1N(CC(=O)N/N=C/c1ccccc1Cl)C(=O)c1ccccc1,0.86,4,8,73*,0,38
CCOC(=O)CN1C(=O)S/C(=C/c2ccc3c(c2)n(C)c(=O)n3C)C1=O,1.9,-15,7,-26,4,69*
O=C(N/N=C/c1cccs1)c1cncc(Br)c1,0.64,-11,4,-2,-1,11
OC(CNCc1ccccc1F)(c1ccc(F)cc1)c1ccc(F)cc1,-0.59,21,-5,75*,-2,37
COc1ccc(CCNC(=O)C2CCN(S(C)(=O)=O)CC2)cc1OC,-0.26,-3,1,6,0,-5
O=C(Nc1ccccc1)C1=C[C@@H](C2CCCCC2)C[C@@H](OCc2ccc(CO)cc2)O1,-0.75,24,4,-28,2,97*
CCc1sc(C(=O)Nc2cccc(-n3cnnn3)c2)cc1C,/,/,-2,/,7,/
N#Cc1ccc(NC(=O)COC(=O)CCc2nc3ccccc3c(=O)[nH]2)cc1,-0.61,-8,-3,8,3,/
O=C(Nc1cccnc1)c1ccc(Cl)c(S(=O)(=O)N2CCc3ccccc32)c1,0.96,10,0,30,-1,59*
COc1cc2cc3c(N)c(C(=O)Nc4sc(C)c(C)c4C#N)sc3nc2cc1OC,1.9,-42,4,81*,0,-4
CCN(CC)Cc1c(O)ccc2c(=O)c(-c3ccccc3OC)coc12,/,-4,-2,/,1,/
O=C(O)CC(NNC(=O)c1ccccc1)C(=O)Nc1cccc([N+](=O)[O-])c1 (configuration not stated),-0.32,4,0,-17,2,/
